Among the data in ChEMBL document CHEMBL1144298, “Novel 3-aminochromans as potential pharmacological tools for the serotonin 5-HT(7) receptor” (Bioorg Med Chem Lett, 2005) are Ki, Ratio and Efficacy values, retold here.

Assay [1] in a line: Binding affinity for rat serotonin 5-HT1A receptor using [3H]8-OH-DPAT as radioligand expressed in CHO cells. In kind it is cell-based. In a few lines:
(§1)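 In vitro radioligand binding on cloned receptors. For 5-HT7, cloned rat receptor expressed in Sf9 cells was labeled with [3H]5-HT. For 5-HT1A, cloned receptor expressed in CHO cells was labeled with [3H]8-OH-DPAT.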

The species named for a further assay is Rattus norvegicus. The assay can be described thus: Ratio of binding affinity for serotonin 5-HT1A to serotonin 5-HT7.
Assay [2] deals with 5-hydroxytryptamine receptor 7 (Rattus norvegicus, UniProt P32305). Kind of assay: Binding affinity for rat serotonin 5-HT7 receptor expressed in Sf9 cells using [3H]5-HT radioligand. In a few lines: as §1
Assay [3] deals with 5-hydroxytryptamine receptor 7 (Rattus norvegicus) (UniProt P32305). Kind of assay: Efficacy at the 5-HT7 receptor by measuring its effect on cAMP production in CHO cells. It is filed as functional, cell-based. (cAMP levels reflect the balance of adenylyl cyclase and phosphodiesterase activity.)
5-hydroxytryptamine receptor 7 (Rattus norvegicus), sequence (P32305 whole entry): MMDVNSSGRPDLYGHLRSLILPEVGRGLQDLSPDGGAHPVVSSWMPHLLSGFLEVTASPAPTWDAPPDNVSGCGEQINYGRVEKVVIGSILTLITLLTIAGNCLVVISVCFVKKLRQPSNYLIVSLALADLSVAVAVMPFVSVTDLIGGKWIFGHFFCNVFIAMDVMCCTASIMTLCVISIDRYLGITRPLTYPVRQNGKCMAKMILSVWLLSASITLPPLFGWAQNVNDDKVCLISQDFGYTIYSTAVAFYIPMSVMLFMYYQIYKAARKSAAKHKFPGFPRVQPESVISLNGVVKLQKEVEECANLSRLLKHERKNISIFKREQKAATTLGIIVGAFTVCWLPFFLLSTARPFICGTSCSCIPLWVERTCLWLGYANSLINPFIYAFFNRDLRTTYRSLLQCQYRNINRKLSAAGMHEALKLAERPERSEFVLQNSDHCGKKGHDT

5-hydroxytryptamine receptor 7, sequence (P32305 whole entry): as above

As a reminder, the Ki is the dissociation constant of the complex between target and ligand, obtained from inhibition or displacement. A higher Ki goes with a looser hold on the target. Regarding `Cc1cccc(C)c1-c1ccc2c(c1)C[C@H](N(C)C)CO2`, the results for the inhibition constant Ki in assay [1] and in assay [2] were 75.1 nM and 13.4 nM, respectively. Also, the Ratio in the assay filed under Rattus norvegicus is 6. The compound also displayed an Efficacy in assay [3] of 76%.

`COc1cccc(OC)c1-c1cccc2c1OC[C@@H](N(C)C)C2`: the Ki was above 1000 nM in assay [1] and 5.29 nM in assay [2]. In addition, in the assay filed under Rattus norvegicus, the Ratio is above 189. Moreover, the Efficacy in assay [3] worked out at 28%.

Regarding `COc1c(-c2ccc3c(c2)C[C@H](N(C)C)CO3)ccc2ccccc12`, the inhibitory constant (Ki) in assay [1] was 594 nM; in assay [2], 75.9 nM. For the same compound, the Ratio in the assay listed under Rattus norvegicus was determined as 8.

`CN(C)[C@@H]1COc2ccc(-c3c(O)cccc3O)cc2C1`: the Ki in assay [2] was above 1000 nM.

Consider `COc1cccc(OC)c1-c1ccc2c(c1)C[C@H](N(C)C)CO2`, for which the affinity in assay [2], expressed as Ki, was 367 nM.

In assay [2], `CN(C)[C@@H]1COc2ccc(-c3ccccc3)cc2C1` yielded a Ki above 1000 nM.

Regarding `O=S(=O)(c1ccc2cc[nH]c2c1)N1CCC[C@@H]1CCN1CCC(Oc2ccc(Cl)cc2)CC1`, the results for the Ki in assay [1] and in assay [2] were 562 nM and 1.99 nM, respectively. Besides, in the assay filed under Rattus norvegicus, the Ratio worked out at 282. Besides, the Efficacy result in assay [3] (filed as antagonist) is “Antagonist”.

With `CCCN(CCC)[C@H]1COc2c(cccc2-c2c(OC)cccc2OC)C1`, the Ki in assay [1] worked out at 174 nM. Moreover, the Ratio in the assay listed under Rattus norvegicus was 27.
